# Assay results taken from PubChem BioAssay.
# Activity calls are given as the source filed them.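 Rule for the calls, unless noted: active = visually confirmed hit in the image check and inhibition above 20%; inconclusive = visually confirmed hit but inhibition not above 20%; inactive = no visual hit in the image check.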
# Key:
# [1] = inhibitors of TNFa-induced NFkB p65 translocation, primary screen, imaging, HUVEC, MLSMR starter and 10KST1 sets (AID 438;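 active = inhibition above 20% together with a positive visual image hit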;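 note: compound added about 3h40 before a 20 min TNFalpha stimulation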;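 for inhibition: signal is the nuclear over cytoplasmic p65 intensity ratio per well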); conditions: HUVEC TNFa-induced p65 nuclear translocation; cell count: measured here: nuclei count (cytotoxicity indicator), at 2.08 µM; inhibition: at 2 µM, stronger effect = higher value, 0% TNFa-plus-vehicle, 100% no-TNFa wells
# [2] = inhibitors of mutant huntingtin aggregation, primary screen, imaging, exon1htt(103Q)mCFP cells, high-content imaging (AID 483;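 active = visual image review flags a hit and inhibition of aggregation exceeds 20%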;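 note: compound exposure lasted 3 days before fixation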;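 for nuclei count: percent of the per-plate median nuclei count of sample wells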); conditions: exon1htt(103Q)mCFP cell line, aggregate imaging, at 2 µM; inhibition of aggregation: stronger effect = higher value; nuclei count: measured here: cell count, toxicity
# [3] = inhibitors of E-selectin induction by TNFa, primary screen, imaging, HUVEC, immunofluorescence, MLSMR starter and 10KST1 sets (AID 487); conditions: HUVEC TNFalpha-induced E-selectin immunofluorescence imaging, at 2 µM; inhibition: stronger effect = higher value; nuclei count: measured here: cell number, toxicity;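 for inhibition: signal is fraction of cell area covered by stained E-selectin grains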;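 for nuclei count: 100% = median nuclei count of all wells on the same plate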
# [4] = target: Voltage-gated potassium channel subunit beta-2 (Rattus norvegicus) (UniProt P62483); assay: KvBeta enzyme negative modulators, primary screen, biochemical, NADPH fluorescence (AID 622;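 active = fluorescence slope higher than the sample average by over 3 SD, cut at about -0.22 in these data, passing the limit was not always enough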;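 note: slope of raw intensity against log time taken from 70 to 1610 s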); conditions: recombinant KvBeta, 4-cyanobenzaldehyde reduction, at 10 µM, stronger effect = higher value
# Chain of Voltage-gated potassium channel subunit beta-2 (Rattus norvegicus) (P62483 whole entry, looked up): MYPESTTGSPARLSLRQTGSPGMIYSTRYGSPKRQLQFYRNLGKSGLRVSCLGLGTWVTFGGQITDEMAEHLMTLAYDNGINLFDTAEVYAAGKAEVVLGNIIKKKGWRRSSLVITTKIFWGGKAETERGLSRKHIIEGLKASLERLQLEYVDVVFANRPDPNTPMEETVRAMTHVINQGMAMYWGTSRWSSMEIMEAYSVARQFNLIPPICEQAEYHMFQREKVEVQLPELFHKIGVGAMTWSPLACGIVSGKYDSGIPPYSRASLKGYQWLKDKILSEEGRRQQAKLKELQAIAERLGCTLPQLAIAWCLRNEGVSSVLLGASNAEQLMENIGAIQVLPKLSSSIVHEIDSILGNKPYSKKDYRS
# [5] = target: Voltage-gated potassium channel subunit beta-2 (Rattus norvegicus) (UniProt P62483); assay: KvBeta positive modulators, primary screen, biochemical, NADPH fluorescence (AID 623;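 active = NADPH fluorescence slope more negative than the mean of all samples by about 3 SD, 99.7% confidence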;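 note: fluorescence intensity change per second fitted from 20 to 320 s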); conditions: Recombinant KvBeta, NADPH fluorescence decrease slope, 10 min; at 10 µM; stronger effect = lower value
# [6] = target: Muscarinic acetylcholine receptor M4 (Homo sapiens) (UniProt P08173); assay: compounds altering M4/GIRK thallium flux, either direction, primary screen, M4 allosteric agonist project, cell-based, HEK293 M4/GIRK, BTC-AM (AID 625;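 active = fluorescence slope after compound addition differing from the mean of all tested samples at 99.7% confidence, mostly higher but some lower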;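 note: thallium influx through GIRK channels coupled to M4 in HEK293 cells with BTC-AM dye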); conditions: at 10 µM, actives lie on both sides
# Chain of Muscarinic acetylcholine receptor M4 (Homo sapiens) (P08173 whole entry, looked up): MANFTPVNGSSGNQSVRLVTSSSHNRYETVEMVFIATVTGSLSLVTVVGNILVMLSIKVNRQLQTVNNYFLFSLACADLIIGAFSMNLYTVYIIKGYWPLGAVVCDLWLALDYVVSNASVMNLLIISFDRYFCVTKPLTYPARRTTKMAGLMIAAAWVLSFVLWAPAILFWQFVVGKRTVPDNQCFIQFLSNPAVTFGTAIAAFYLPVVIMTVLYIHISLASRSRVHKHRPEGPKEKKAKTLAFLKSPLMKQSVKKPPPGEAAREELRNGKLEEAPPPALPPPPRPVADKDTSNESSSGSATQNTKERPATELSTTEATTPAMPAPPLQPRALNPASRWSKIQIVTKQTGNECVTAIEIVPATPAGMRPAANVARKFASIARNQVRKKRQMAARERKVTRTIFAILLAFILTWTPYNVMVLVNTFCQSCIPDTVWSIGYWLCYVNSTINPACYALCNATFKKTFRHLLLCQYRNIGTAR
# In short: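 Material: HEK293 cells with M4 receptor and GIRK channels; Times: cells overnight at 37 °C, BTC-AM loading 1 h, reads 2 min total; Technique: kinetic BTC-AM fluorescence sampled at 1 Hz, 10 s pre-addition baseline; Read-out basis: slope over 15–24 s of trace normalized to starting intensity; Controls: carbachol positive, DMSO negative.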
# [7] = inhibitors of Sendai virus-induced IRF3 signaling, primary screen, TLR/RLR signaling modifier project, cell-based, Sendai virus stimulus, luciferase, 10K MLSCN set (AID 602276;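 active = inhibition at or above 50% at 10 µM; inactive = inhibition below 50%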;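 note: firefly luciferase from ISG56 promoter only with Renilla not read in this screen; 0% = Sendai virus plus DMSO and 100% = medium plus DMSO without virus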); conditions: HEK293 RL24 IRF3 luciferase reporter, at 10 µM, stronger effect = higher value
# [8] = inhibitors of poly I:C-induced TLR3 signaling, primary screen, cell-based, poly I:C stimulus, luciferase, 10K MLSCN set (AID 602277;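 active = inhibition of the reporter signal at or above 50%; inactive = inhibition below 50%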); conditions: HEK293-TLR3 RL24 IRF3 luciferase reporter, at 10 µM, stronger effect = higher value
SMILES,cell count [1],inhibition [1],inhibition of aggregation [2],nuclei count [2],inhibition [3],nuclei count [3],fluorescence slope [4],NADPH fluorescence slope [5],fluorescence slope [6],inhibition [7],inhibition [8]
O=C1CSC(c2cccc(F)c2)N1c1ccccc1F (centres undefined),650,-15.7% (inactive),36.5% (inactive),118%,-120% (inactive),100%,-0.614 (inactive),6.1e-06 (inactive),0.00376 (inactive),15% (inactive),18.1% (inactive)
CCN(CC)c1ccc2c(c1)CCCN2,669,6.8% (inactive),2.8% (inactive),91%,-36.1% (inactive),126%,-0.559 (inactive),3.7e-05 (inactive),0.00991 (inactive),8.33% (inactive),1.7% (inactive)
CN1CCCN(C(=O)c2cc(=O)[nH]c3ccccc23)c2nc3ccccc3nc21,369,-0.6% (inactive),5.4% (inactive),101%,-33% (inactive),117%,-0.394 (inactive),-0.000122 (inactive),0.00653 (inactive),16.3% (inactive),34.1% (inactive)
Cc1sc2nc(SCC(=O)NCc3ccco3)n(CCc3ccccc3)c(=O)c2c1C,589,-17.7% (inactive),-11.6% (inactive),101%,-45.3% (inactive),108%,-0.394 (inactive),5.5e-06 (inactive),0.0086 (inactive),13.1% (inactive),0.6% (inactive)
COC(=O)c1ccccc1NC(=O)c1cc(-c2ccc(OC)c(OC)c2)on1,443,-28.4% (inactive),-3.3% (inactive),104%,-29.1% (inactive),111%,-0.269 (inactive),-3.4e-05 (inactive),0.00826 (inactive),3.07% (inactive),5.03% (inactive)
O=C(COc1ccc(Cl)cc1)Nc1ncccn1,436,-3.8% (inactive),4.3% (inactive),98.6%,-12.3% (inactive),87.1%,-0.456 (inactive),-7.3e-05 (inactive),0.00491 (inactive),14.4% (inactive),-0.516% (inactive)
COc1ccccc1OCc1ccc(C(=O)OCC2CCCO2)o1 (centres undefined),640,-5% (inactive),-10.7% (inactive),73.2%,0.1% (inactive),113%,-0.503 (inactive),-0.000334 (inactive),0.00535 (inactive),-10.8% (inactive),-24.7% (inactive)
CCn1c(=O)cc(SCC(=O)N2CCOCC2)c2ccccc21,460,-1.2% (inactive),0.4% (inactive),115%,-69.7% (inactive),120%,-0.549 (inactive),-2.4e-05 (inactive),0.00553 (inactive),75.8% (active),51.3% (active)
O=C(CSc1nc2ccccc2o1)N1CCN(c2ccc(Cl)cc2)CC1,301,-0.5% (inactive),-13.9% (inactive),117%,-47% (inactive),124%,-0.576 (inactive),-3.9e-05 (inactive),0.00749 (inactive),16.8% (inactive),7.29% (inactive)
CN(C)S(=O)(=O)c1ccc(C(=O)N2CCC(c3nc4ccccc4o3)CC2)cc1,468,8.2% (inactive),-9.7% (inactive),103%,40.1% (inactive),95%,-0.427 (inactive),-9.6e-05 (inactive),0.00556 (inactive),10.5% (inactive),12.2% (inactive)
CC(NC(=O)c1ccco1)C(c1cccs1)N1CCN(c2ccc(F)cc2)CC1 (centres undefined),519,-0.2% (inactive),-0.1% (inactive),82%,-22.2% (inactive),114%,-0.489 (inactive),0.000157 (inactive),0.00654 (inactive),11.9% (inactive),12.2% (inactive)
CCOC(=O)c1nnn(-c2nonc2NC(C)=O)c1C,323,6.5% (inactive),-14.1% (inactive),98.9%,-39.1% (inactive),93.3%,-0.58 (inactive),-1.6e-05 (inactive),0.00665 (inactive),17.3% (inactive),14% (inactive)
Cc1cccc(NC(=O)c2cc3n(n2)C(C(F)(F)F)CC(c2ccc4c(c2)OCO4)N3)c1 (centres undefined),555,-6.9% (inactive),0.5% (inactive),82.7%,45.8% (inactive),127%,-0.546 (inactive),-3.2e-05 (inactive),0.00563 (inactive),25.3% (inactive),25.4% (inactive)
Nc1nc(CN2CCOCC2)cs1,650,-4.8% (inactive),7.7% (inactive),104%,14.6% (inactive),113%,-0.577 (inactive),-2.3e-05 (inactive),0.00598 (inactive),15.2% (inactive),14.7% (inactive)
